Measured values pooled from the literature.
Compare with care: the assays were run in different laboratories.

Compound	target or system	test	test system	setting	endpoint	value
CC(C)C[C@@H]1NC(=O)[C@@H](N(C)C(=O)[C@H](CC2CCC2)NC(=O)[C@@H]2C[C@@H](F)CN2C(=O)C2(C(F)(F)F)CC(F)(F)C2)CCCCNC(=O)C2(CC2)NC(=O)[C@H](Cc2cc(Cl)ccc2Cl)N(C)C1=O	NCI-H69	cell growth or viability, MTT	–	5 days	GI50	13 nM
C=CC(=O)NC1CCN(c2ncc3ncnc(Nc4ccc(Oc5ccc6c(c5)ncn6C)c(C)c4)c3n2)CC1	AU565	cell growth or viability	–	–	EC50	20.8 nM
C=C/C=C(\C)CC[C@@H]1C[C@@H](O)CC(=O)O1	Bacillus cereus	microbial growth, broth dilution	ATCC10876	–	MIC	128 µg/mL
O=C(O)c1cn(C2CC2)c2cc(N3CCNCC3)c(F)cc2c1=O	Salmonella enterica	microbial growth, broth dilution	TYPHIMURIUM	–	MIC	0.03 µM
COc1cc2c3c(n(CCCN4CCOCC4)c(=O)c2cc1OC)-c1nc2c(cc1C3=O)OCO2	RPMI-8226	cell growth or viability, MTS	–	72 h	IC50	905 nM
O=C(O)c1cn(C2CC2)c2cc(N3CCNCC3)c(F)cc2c1=O	Salmonella enterica	microbial growth	ATCC13311	–	MIC	4 µM
CC(=O)OCC1=C(C(=O)O)N2C(=O)[C@@H](NC(=O)Cc3cccs3)[C@H]2SC1	Salmonella enterica	microbial growth, broth dilution	TYPHIMURIUM	–	MIC	< 127 µg/mL
CCNCCCn1c2c(c3cc(OC)c(OC)cc3c1=O)C(=O)c1cc3c(nc1-2)OCO3	TC-71	cell growth or viability, MTS	–	72 h	IC50	122 nM
